In ChEMBL document CHEMBL4145519, “Structural investigations on coumarins leading to chromeno[4,3-c]pyrazol-4-ones and pyrano[4,3-c]pyrazol-4-ones: New scaffolds for the design of the tumor-associated carbonic anhydrase isoforms IX and XII” (Eur J Med Chem, 2018):
The source made the active and inactive calls. The rule behind the calls is not given here.

Key:
Carbonic anhydrase 1 = Carbonic anhydrase 1 (Homo sapiens, UniProt P00915); experiment: Inhibition of human CA1 after 15 mins by stopped-flow CO2 hydration assay
Chain of Carbonic anhydrase 1 (P00915 whole entry): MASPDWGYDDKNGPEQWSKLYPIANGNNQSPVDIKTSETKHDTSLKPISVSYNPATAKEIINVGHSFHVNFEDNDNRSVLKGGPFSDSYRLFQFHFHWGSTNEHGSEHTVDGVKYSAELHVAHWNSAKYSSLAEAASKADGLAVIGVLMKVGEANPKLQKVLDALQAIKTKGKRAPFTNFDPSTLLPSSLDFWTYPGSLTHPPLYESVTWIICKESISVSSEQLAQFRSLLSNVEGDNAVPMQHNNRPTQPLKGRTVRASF

Carbonic anhydrase 9 = Carbonic anhydrase 9 (Homo sapiens, UniProt Q16790); experiment: Inhibition of human CA9 after 15 mins by stopped-flow CO2 hydration assay
Carbonic anhydrase 12 = Carbonic anhydrase 12 (Homo sapiens, UniProt O43570); experiment: Inhibition of human CA12 after 15 mins by stopped-flow CO2 hydration assay
Chain of Carbonic anhydrase 12 (O43570 whole entry): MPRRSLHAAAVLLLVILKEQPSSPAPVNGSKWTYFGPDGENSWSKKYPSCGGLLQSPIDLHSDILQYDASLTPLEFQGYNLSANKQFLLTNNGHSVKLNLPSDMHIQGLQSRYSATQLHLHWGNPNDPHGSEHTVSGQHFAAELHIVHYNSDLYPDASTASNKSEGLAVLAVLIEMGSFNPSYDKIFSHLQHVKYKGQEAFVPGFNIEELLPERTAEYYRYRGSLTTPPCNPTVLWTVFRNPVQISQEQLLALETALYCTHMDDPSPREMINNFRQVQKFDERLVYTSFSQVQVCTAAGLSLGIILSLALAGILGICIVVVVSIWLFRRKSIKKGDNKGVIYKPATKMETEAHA

Carbonic anhydrase 2 = Carbonic anhydrase 2 (Homo sapiens, UniProt P00918); experiment: Inhibition of human CA2 after 15 mins by stopped-flow CO2 hydration assay
HT-29 [1] = experiment: Antiproliferative activity against human HT-29 cells at 100 uM after 48 hrs under normoxic conditions by MTT assay; format: functional
In short: (§1)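 HT-29 colon cancer cells in DMEM high glucose with 20% FBS were seeded at 1·10^4/well. After 24 h they were exposed to 0–300 μM compound for 16, 48 or 72 h in air (20% O2, 5% CO2, 37 °C). MTT (1 mg/ml) was added for 30 min, formazan dissolved in DMSO and read at 550 nm. Viability is relative to untreated control (100%). Quadruplicates on ≥3 cell batches, mean ± SEM.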

HT-29 [2] = experiment: Antiproliferative activity against human HT-29 cells at 30 to 300 uM after 72 hrs under hypoxic conditions by MTT assay; format: functional, cell-based
In short: (§2)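 Hypoxic workstation at 0.1% O2, 5% CO2 and residual N2. HT-29 cells (DMEM high glucose, 20% FBS; 1·10^4/well) were treated 24 h post-plating with 0–300 μM compound for 16, 48 or 72 h. Viability was measured by MTT reduction (1 mg/ml, 30 min, 37 °C; DMSO-dissolved formazan, A550) and expressed as % of untreated control. Quadruplicates, ≥3 batches, mean ± SEM.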

HT-29 [3] = experiment: Antiproliferative activity against human HT-29 cells at 100 uM after 72 hrs under hypoxic conditions by MTT assay; format: functional; in short: as §2
HT-29 [4] = experiment: Antiproliferative activity against human HT-29 cells at 30 to 300 uM after 48 hrs under normoxic conditions by MTT assay; format: functional, cell-based; in short: as §1
HT-29 [5] = experiment: Antiproliferative activity against human HT-29 cells at 30 to 300 uM after 16 hrs under normoxic conditions by MTT assay; format: functional, cell-based; in short: as §1
HT-29 [6] = experiment: Antiproliferative activity against human HT-29 cells at 30 to 300 uM after 48 hrs under hypoxic conditions by MTT assay; format: functional, cell-based; in short: as §2
HT-29 [7] = experiment: Antiproliferative activity against human HT-29 cells after 16 hrs under normoxic conditions by MTT assay; format: functional, cell-based; in short: as §1
HT-29 [8] = experiment: Antiproliferative activity against human HT-29 cells at 30 uM after 48 hrs under hypoxic conditions by MTT assay; format: functional; in short: as §2
[9] = Solubility of the compounds at 300 uM; format: physicochemical
HT-29 [10] = experiment: Antiproliferative activity against human HT-29 cells at 30 to 100 uM after 16 hrs under normoxic conditions by MTT assay; format: functional, cell-based; in short: as §1
HT-29 [11] = experiment: Antiproliferative activity against human HT-29 cells at 30 to 100 uM after 48 hrs under normoxic conditions by MTT assay; format: functional, cell-based; in short: as §1
HT-29 [12] = experiment: Antiproliferative activity against human HT-29 cells at 30 to 100 uM after 72 hrs under hypoxic conditions by MTT assay; format: functional, cell-based; in short: as §2
HT-29 [13] = experiment: Antiproliferative activity against human HT-29 cells at 30 to 100 uM after 72 hrs under normoxic conditions by MTT assay; format: functional, cell-based; in short: as §1

Compound | Ki (Carbonic anhydrase 1) [nM] | Ki (Carbonic anhydrase 9) [nM] | Ki (Carbonic anhydrase 12) [nM] | Ki (Carbonic anhydrase 2) [nM] | further results
COc1ccc(-n2nc(C)c3c(=O)oc4ccccc4c32)cc1 | > 10000 | 40.2 | > 10000 | > 10000 | 
O=c1oc2ccccc2c2c1c(Cc1ccccc1)nn2Cc1ccccc1 | > 10000 | 31.5 | 819 | > 10000 | 
Cc1nn(-c2ccccc2)c2c1c(=O)oc1ccc(NC(=O)c3ccccc3)cc12 | > 10000 | 15.3 | > 10000 | > 10000 | Activity (HT-29 [1]): 50%; Activity (HT-29 [2]): Active; Activity (HT-29 [3]): 40%; Activity (HT-29 [4]): Active; Activity (HT-29 [5]): Active
Cn1nc(Cc2ccccc2)c2c(=O)oc3ccccc3c21 | > 10000 | 19.7 | 343 | > 10000 | 
CC(=O)Nc1ccc2oc(=O)c3c(C)nn(-c4ccccc4)c3c2c1 | > 10000 | 26.8 | 646 | > 10000 | 
Cc1nn(-c2ccc(C(=O)O)cc2)c2c1c(=O)oc1ccccc12 | > 10000 | 1960 | 24.7 | > 10000 | 
Cc1nn(-c2ccccc2)c2c1c(=O)oc1ccc(N)cc12 | > 10000 | 34.5 | > 10000 | > 10000 | Activity (HT-29 [2]): Active; Activity (HT-29 [4]): Active; Activity (HT-29 [5]): Active; Activity (HT-29 [6]): Active
Cc1cc2c(c(C)nn2-c2ccccc2)c(=O)o1 | > 10000 | 26.6 | 518 | > 10000 | 
COc1c(C(C)=O)c(=O)oc2ccc(Br)cc12 | > 10000 | 90.7 | 706 | > 10000 | 
CC(=O)c1cc2ccccc2oc1=O [3-ACETYLCOUMARIN] | > 10000 | 152 | 7.8 | > 10000 | 
CCOc1c(C(C)=O)c(=O)oc2ccc(Br)cc12 | > 10000 | 46.4 | 737 | > 10000 | 
CC(=O)c1c(O)c2cc([N+](=O)[O-])ccc2oc1=O | > 10000 | 44.2 | 357 | > 10000 | 
Cc1nn(-c2ccccc2)c2c1c(=O)oc1ccccc12 | > 10000 | 9.6 | 5.8 | > 10000 | Activity (HT-29 [4]): Active; Activity (HT-29 [7]): Dose-dependent effect; Activity (HT-29 [6]): Active
Cc1nn(-c2ccccc2C(=O)O)c2c1c(=O)oc1ccccc12 | > 10000 | 76.8 | 27.3 | > 10000 | 
Cc1cc2nn(-c3ccccc3)c(C)c2c(=O)o1 | > 10000 | 41.4 | > 10000 | > 10000 | Activity (HT-29 [2]): Active; Activity (HT-29 [4]): Active; Activity (HT-29 [7]): Dose-dependent effect; Activity (HT-29 [6]): Active
O=c1oc2ccccc2c2c1cnn2-c1ccccc1 | > 10000 | 30.1 | > 10000 | > 10000 | Activity (HT-29 [4]): Active; Activity (HT-29 [8]): <=70%; Activity (HT-29 [5]): Active; Activity (HT-29 [6]): Active
Cc1nn(-c2ccccc2)c2c1c(=O)oc1ccc([N+](=O)[O-])cc12 | > 10000 | 27.1 | > 10000 | > 10000 | Activity (HT-29 [4]): Active; Activity (HT-29 [7]): Dose-dependent effect; Activity (HT-29 [6]): Active
Cc1nn(-c2ccccc2)c2c1c(=O)oc1ccc(NCc3ccccc3)cc12 | > 10000 | 37.8 | 360 | > 10000 | 
Cc1nn(-c2ccccc2)c2c1c(=O)oc1cc(Cl)c([N+](=O)[O-])cc12 | > 10000 | 801 | 6060 | > 10000 | 
CC(=O)c1cc2ccc(Cl)cc2oc1=O | > 10000 | 809 | 4530 | > 10000 | 

Compound | Ki (Carbonic anhydrase 1) [nM] | Ki (Carbonic anhydrase 9) [nM] | Ki (Carbonic anhydrase 12) [nM] | Ki (Carbonic anhydrase 2) [nM] | further results
CC(=O)c1cc2cc([N+](=O)[O-])ccc2oc1=O | > 10000 | 44.9 | 695 | > 10000 | 
O=c1oc2ccccc2c2nn(Cc3ccccc3)c(Cc3ccccc3)c12 | > 10000 | 290 | 672 | > 10000 | 
CNc1ccc2oc(=O)c3c(C)nn(-c4ccccc4)c3c2c1 | > 10000 | 51.3 | 737 | > 10000 | 
Cc1c2c(=O)oc3ccc(Br)cc3c2nn1-c1ccccc1 | > 10000 | 25.2 | > 10000 | > 10000 | 
Cc1nn(-c2ccccc2)c2c1c(=O)oc1ccc(Br)cc12 | > 10000 | 8.5 | 7.1 | > 10000 | 
Cc1ccc(-n2nc(C)c3c(=O)oc4ccccc4c32)cc1 | > 10000 |  | > 10000 | > 10000 | solubility [9]: Insoluble; Activity (HT-29 [10]): Active; Activity (HT-29 [11]): Active
CC(=O)c1c(O)c2cc(Br)ccc2oc1=O | > 10000 | 8.2 | 5.6 | > 10000 | Activity (HT-29 [1]): 35%; Activity (HT-29 [12]): Active; solubility [9]: Insoluble; Activity (HT-29 [10]): Active; Activity (HT-29 [13]): Active; Activity (HT-29 [11]): Active; Activity (HT-29 [6]): Active
Cc1nn(-c2ccc(Cl)cc2)c2c1c(=O)oc1ccccc12 | > 10000 | 403 | > 10000 | > 10000 | 
CC(=O)c1cc2cc([N+](=O)[O-])c(Cl)cc2oc1=O | > 10000 | 561 | 6400 | > 10000 | 
O=c1oc2ccccc2c2nn(-c3ccccc3)cc12 | > 10000 | 37.6 | > 10000 | > 10000 | 
Cc1c2c(=O)oc3ccccc3c2nn1-c1ccccc1 | > 10000 | 38.1 | 593 | > 10000 | 
Cn1nc2c(c1Cc1ccccc1)c(=O)oc1ccccc12 | > 10000 | 555 | 33.3 | > 10000 | 
COc1c(C(C)=O)c(=O)oc2ccccc12 | > 10000 | 28.4 | 674 | > 10000 | 
Cc1c2c(=O)oc3ccc([N+](=O)[O-])cc3c2nn1-c1ccccc1 | > 10000 | 35.8 | 360 | > 10000 | 
Cc1nn(-c2ccccc2)c2c1c(=O)oc1ccc(N(C)C)cc12 | > 10000 | 59.4 | 360 | > 10000 | 
Cc1nn(-c2ccccc2)c2c1c(=O)oc1ccc(NC(=O)Nc3ccccc3)cc12 | > 10000 | 77.9 | 583 | > 10000 | 
Cc1nn(Cc2ccccc2)c2c1c(=O)oc1ccccc12 | > 10000 | 371 | 732 | > 10000 | 
CC(=O)c1c(O)c2ccccc2oc1=O | > 10000 | 35.9 | 453 | > 10000 | 
Cc1nn(-c2ccccc2)c2c1c(=O)oc1cc(Cl)ccc12 | > 10000 | 57.9 | 819 | > 10000 | 
